Laboratory results taken from ChEMBL document CHEMBL1153840, “Targeting of the Brucella suis virulence factor histidinol dehydrogenase by histidinol analogues results in inhibition of intramacrophagic multiplication of the pathogen” (Antimicrob Agents Chemother, 2007).
Activity calls are given as the source filed them. No cut-off for these calls is given here.

Assays:
Brucella suis [1] = experiment: Growth inhibition of Brucella suis 1330 in minimal medium devoid of 1 mM histidine at 100 uM after 96 hrs; assay type: functional, organism-based
Brucella suis [2] = experiment: Antibacterial activity against Brucella suis 1330 assessed as reduction in bacterial growth in minimal medium after 96 hrs relative to control; assay type: functional
THP-1 = experiment: Toxicity against human THP1 cells at 25 uM after 48 hrs by trypan blue exclusion method; assay type: cell-based; conditions: thp-1, 48 h
Procedure, shortened: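 Infected THP1 macrophage-like cells are stained with trypan blue at 48 h postinfection, at the drug concentrations used in the intracellular assay.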

Brucella suis [3] = experiment: Antibacterial activity against Brucella suis 1330 assessed as reduction in bacterial intramacrophagic multiplication in human THP1 cells at 25 uM treated 90 mins postinfection measured 24 hrs postinfection relative to control; assay type: functional, THP-1
Brucella suis [4] = experiment: Antibacterial activity against Brucella suis 1330 in minimal medium at 100 uM after 96 hrs; assay type: functional, organism-based
Brucella suis [5] = experiment: Growth inhibition of Brucella suis 1330 in minimal medium containing 1 mM histidine at 100 uM after 96 hrs; assay type: functional, organism-based
Brucella suis [6] = experiment: Inhibition of intracellular replication of Brucella suis 1330 in human THP1 cells assessed as reduction in number of viable intracellular bacteria at 25 uM treated 90 mins postinfection measured 24 hrs postinfection relative to control; assay type: functional, organism-based; conditions: THP-1
Histidinol dehydrogenase = molecular target: T1, Histidinol dehydrogenase (Brucella suis biovar 1 (strain 1330), UniProt Q8G2R2); experiment: Inhibition of Brucella suis histidinol dehydrogenase
T1 sequence (Q8G2R2 whole entry): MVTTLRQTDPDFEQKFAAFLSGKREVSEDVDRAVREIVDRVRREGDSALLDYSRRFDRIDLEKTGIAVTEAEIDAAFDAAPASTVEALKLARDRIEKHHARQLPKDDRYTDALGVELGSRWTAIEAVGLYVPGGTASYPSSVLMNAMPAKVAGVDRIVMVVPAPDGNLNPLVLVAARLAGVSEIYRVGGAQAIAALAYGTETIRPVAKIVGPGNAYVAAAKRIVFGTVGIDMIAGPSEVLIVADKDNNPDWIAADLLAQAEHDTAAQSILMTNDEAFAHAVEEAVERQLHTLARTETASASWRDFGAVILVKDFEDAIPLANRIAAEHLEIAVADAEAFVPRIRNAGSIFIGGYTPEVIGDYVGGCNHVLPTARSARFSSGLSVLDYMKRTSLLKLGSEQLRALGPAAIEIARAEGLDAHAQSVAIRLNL

Brucella suis [7] = experiment: Antibacterial activity against Brucella suis 1330 in minimal medium after 96 hrs; assay type: functional, organism-based

| SMILES | Activity (Brucella suis [1]) | fold change (FC) (Brucella suis [2]) | Activity (THP-1) | fold change (FC) (Brucella suis [3]) | inhibition (Brucella suis [4]) | Activity (Brucella suis [5]) | Activity (Brucella suis [6]) | IC50 (Histidinol dehydrogenase) [nM] | inhibition (Brucella suis [7]) |
| --- | --- | --- | --- | --- | --- | --- | --- | --- | --- |
| Cl.Cl.N[C@@H](Cc1c[nH]cn1)C(=O)Cc1ccc(-c2ccccc2)cc1 | Active | 12 | Non-toxic | 50 | Active | inactive | Active | 6 | Dose-dependent effect |
| Cl.Cl.N[C@@H](Cc1c[nH]cn1)C(=O)Cc1ccc(Cl)cc1 | – | 12 | Non-toxic | 50 | Active | – | Active | 6 | Dose-dependent effect |
| Cl.Cl.N[C@@H](Cc1c[nH]cn1)C(=O)Cc1ccc(Cl)c(Cl)c1 | – | 12 | – | – | – | – | – | 6 | – |
| Cl.Cl.N[C@@H](Cc1c[nH]cn1)C(=O)Cc1ccc(F)cc1 | – | 12 | – | – | Active | – | – | 6 | – |
| COc1ccc(CC(=O)[C@@H](N)Cc2c[nH]cn2)cc1.Cl.Cl | – | 12 | – | – | – | – | – | 6 | – |
| Cl.Cl.N[C@@H](Cc1c[nH]cn1)C(=O)Cc1c(F)c(F)c(F)c(F)c1F | – | 12 | – | – | – | – | – | 6 | – |
| Cl.Cl.N[C@@H](Cc1c[nH]cn1)C(=O)Cc1ccc2ccccc2c1 | – | 12 | Non-toxic | 50 | Active | – | Active | 6 | Dose-dependent effect |
| Cc1ccc(CC(=O)[C@@H](N)Cc2c[nH]cn2)cc1.Cl.Cl | – | 12 | – | – | – | – | – | 6 | – |
| Cl.Cl.N[C@@H](Cc1c[nH]cn1)C(=O)Cc1ccc(Oc2ccccc2)cc1 | – | 12 | – | – | – | – | – | 6 | – |
| Cl.Cl.N[C@@H](Cc1c[nH]cn1)C(=O)Cc1ccccc1 | – | 12 | – | – | – | – | – | 6 | – |
| Cl.Cl.N[C@@H](Cc1c[nH]cn1)C(=O)Cc1cccc2ccccc12 | – | 12 | – | – | – | – | – | 6 | – |
| Cl.Cl.N[C@@H](Cc1c[nH]cn1)C(=O)Cc1ccc(F)cc1F | – | 12 | – | – | – | – | – | 6 | – |
| Cl.Cl.N[C@@H](Cc1c[nH]cn1)C(=O)Cc1ccc(Br)cc1 | – | 12 | Non-toxic | 50 | Active | – | Active | – | Dose-dependent effect |
| Cl.Cl.N[C@@H](Cc1c[nH]cn1)C(=O)Cc1ccc(OCc2ccccc2)cc1 | – | 12 | – | – | – | – | Active | – | – |
| Cl.Cl.N[C@@H](Cc1c[nH]cn1)C(=O)Cc1ccc2c(c1)OCO2 | – | 12 | – | – | – | – | – | 6 | – |
